Experimental data taken from ChEMBL document CHEMBL4689842, “EUbOPEN Chemogenomics Library wave 1” (2021).
“And” between values parts separate entries of the source, which are not always exact repeats. Equal entries are not always repeated.

Columns and labels:
Type in all cases: toxicity, cell-based
[1] = system: U2OS; assay: Incucyte cell viability with U2OS; settings: human, 10 µM, compound concentration 10 uM; also: filed as whole numbers so only -1 and 0 and 1 occur
[2] = system: Fibroblast; assay: Multiplex assay against human fibroblast; settings: 10 µM, compound concentration 10 uM
Method in brief: (§1)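 Tubulin, mitochondrial-mass and membrane-permeability phenotypes are per cents of healthy-nucleus cells. Cells were gated by CellPathfinder machine learning into Hoechst high-intensity objects or normal cells, normal cells into healthy, pyknosed or fragmented nuclei, and pyknosed cells into mitotic or apoptotic. Before that, live cells stained at seeding with Hoechst33342, BioTracker Green Microtubule Cytoskeleton Dye, MitoTracker Red and Annexin V Alexa Fluor 680 were imaged on a CQ1 microscope at 37°C and 5% CO2 after compound addition.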

[3] = system: HEK-293T; assay: Multiplex assay against HEK293T; settings: human, 10 µM, compound concentration 10 uM; method in brief: as §1;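 as to Population Tubulin-Different-Phenotype (%): share of the cells with healthy nuclei that show this phenotype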

O=C(O)c1ccc2c(c1)nc(Nc1cccc(Cl)c1)c1ccncc12 [SILMITASERTIB]
Growth Rate ([1]; 0 h, replicate number 1, timepoint 0 hours): 0 | Growth Rate ([1]; 0 h, replicate number 2, timepoint 0 hours): 1 | Growth Rate ([1]; 6 h, replicate number 1, timepoint 6 hours): 1 | Growth Rate ([1]; 6 h, replicate number 2, timepoint 6 hours): 0 | Growth Rate ([1]; 12 h, replicate number 1, timepoint 12 hours): 0 | Growth Rate ([1]; 18 h, replicate number 1, timepoint 18 hours): 0 | Growth Rate ([1]; 24 h, replicate number 1, timepoint 24 hours): 0 | Population Apoptotic (%) ([2]; 12 h, replicate 1): 75% and 73% | Population Fragmented Nuclei (%) ([2]; 12 h, replicate 1): 29% and 31% | Population Healthy Nuclei (%) ([2]; 12 h, replicate 1): 56% and 60% | Population Hoechst High Intensity Objects (%) ([2]; 12 h, replicate 1): 20% and 12% | Population Membrane Permeable-Phenotype (%) ([2]; 12 h, replicate 1): 10% and 4% | Population Mitochondria Different-Phenotype (%) ([2]; 12 h, replicate 1): 2% and 3% | Population Mitotic Cells (%) ([2]; 12 h, replicate 1): 25% and 26% | Population Normal (%) ([2]; 12 h, replicate 1): 79% and 87% | Population Pyknosed Nuclei (%) ([2]; 12 h, replicate 1): 14% and 7% | Population Tubulin-Different-Phenotype (%) ([2]; 12 h, replicate 1): 6% and 4% | Total Cell Count ([2]; 12 h, replicate 1): 314 and 234 | Population Apoptotic (%) ([2]; 12 h, replicate 2): 33% and 60% | Population Fragmented Nuclei (%) ([2]; 12 h, replicate 2): 60% and 64% | Population Healthy Nuclei (%) ([2]; 12 h, replicate 2): 33% and 25% | Population Hoechst High Intensity Objects (%) ([2]; 12 h, replicate 2): 30% and 32% | Population Membrane Permeable-Phenotype (%) ([2]; 12 h, replicate 2): 17% and 15% | Population Mitochondria Different-Phenotype (%) ([2]; 12 h, replicate 2): 11% and 7% | Population Mitotic Cells (%) ([2]; 12 h, replicate 2): 66% and 40% | Population Normal (%) ([2]; 12 h, replicate 2): 69% and 67% | Population Pyknosed Nuclei (%) ([2]; 12 h, replicate 2): 5% and 9% | Population Tubulin-Different-Phenotype (%) ([2]; 12 h, replicate 2): 29% and 23% | Total Cell Count ([2]; 12 h, replicate 2): 73 and 76 | Population Apoptotic (%) ([2]; 24 h, replicate 1): 53% | Population Fragmented Nuclei (%) ([2]; 24 h, replicate 1): 32% and 26% | Population Healthy Nuclei (%) ([2]; 24 h, replicate 1): 53% and 60% | Population Hoechst High Intensity Objects (%) ([2]; 24 h, replicate 1): 19% and 17% | Population Membrane Permeable-Phenotype (%) ([2]; 24 h, replicate 1): 5% | Population Mitochondria Different-Phenotype (%) ([2]; 24 h, replicate 1): 2% | Population Mitotic Cells (%) ([2]; 24 h, replicate 1): 46% | Population Normal (%) ([2]; 24 h, replicate 1): 80% and 82% | Population Pyknosed Nuclei (%) ([2]; 24 h, replicate 1): 14% and 13% | Total Cell Count ([2]; 24 h, replicate 1): 314 and 235 | Population Apoptotic (%) ([2]; 24 h, replicate 2): 66% and 50% | Population Fragmented Nuclei (%) ([2]; 24 h, replicate 2): 62% | Population Healthy Nuclei (%) ([2]; 24 h, replicate 2): 26% and 29% | Population Hoechst High Intensity Objects (%) ([2]; 24 h, replicate 2): 27% and 33% | Population Membrane Permeable-Phenotype (%) ([2]; 24 h, replicate 2): 14% and 6% | Population Mitotic Cells (%) ([2]; 24 h, replicate 2): 33% and 50% | Population Normal (%) ([2]; 24 h, replicate 2): 72% and 66% | Population Pyknosed Nuclei (%) ([2]; 24 h, replicate 2): 11% and 7% | Population Tubulin-Different-Phenotype (%) ([2]; 24 h, replicate 2): 21% and 31% | Total Cell Count ([2]; 24 h, replicate 2): 73 and 81 | Population Apoptotic (%) ([3]; 12 h, replicate 1): 24% and 17% | Population Fragmented Nuclei (%) ([3]; 12 h, replicate 1): 14% and 17% | Population Healthy Nuclei (%) ([3]; 12 h, replicate 1): 67% and 65% | Population Hoechst High Intensity Objects (%) ([3]; 12 h, replicate 1): 10% and 15% | Population Membrane Permeable-Phenotype (%) ([3]; 12 h, replicate 1): 8% and 6% | Population Mitochondria Different-Phenotype (%) ([3]; 12 h, replicate 1): 5% and 4% | Population Mitotic Cells (%) ([3]; 12 h, replicate 1): 76% and 82% | Population Normal (%) ([3]; 12 h, replicate 1): 89% and 84% | Population Pyknosed Nuclei (%) ([3]; 12 h, replicate 1): 17% | Population Tubulin-Different-Phenotype (%) ([3]; 12 h, replicate 1): 7% and 6% | Total Cell Count ([3]; 12 h, replicate 1): 624 and 579 | Population Apoptotic (%) ([3]; 12 h, replicate 2): 11% and 7% | Population Fragmented Nuclei (%) ([3]; 12 h, replicate 2): 8% and 10% | Population Healthy Nuclei (%) ([3]; 12 h, replicate 2): 84% and 85% | Population Hoechst High Intensity Objects (%) ([3]; 12 h, replicate 2): 3% and 2% | Population Membrane Permeable-Phenotype (%) ([3]; 12 h, replicate 2): 4% and 1% | Population Mitochondria Different-Phenotype (%) ([3]; 12 h, replicate 2): 9% | Population Mitotic Cells (%) ([3]; 12 h, replicate 2): 88% and 92% | Population Normal (%) ([3]; 12 h, replicate 2): 96% and 97% | Population Pyknosed Nuclei (%) ([3]; 12 h, replicate 2): 6% and 3% | Total Cell Count ([3]; 12 h, replicate 2): 1391 and 1841 | Population Apoptotic (%) ([3]; 24 h, replicate 1): 28% and 16% | Population Fragmented Nuclei (%) ([3]; 24 h, replicate 1): 14%
